# Experimental data published in PubChem BioAssay.
# Some of the results follow. Inconclusive results are not listed. A number with no mark means an inactive call. The source made the active and inactive calls.
# Tests used:
# [1] = molecular target: Solute carrier family 12 member 5 (Homo sapiens) (UniProt Q9H2X9); assay: retest of KCC2 transport modulators without sodium – cell-based, HEK293 KCC2, thallium flux, secondary assay, confirmation (AID 1713;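 active = thallium flux slope above the same plate's solvent-only control mean plus 3 SD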); details: FluoZin2 fluorescence, at 10 µM, stronger effect = higher value
# Procedure, shortened: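 Evaluation: F/F0 slope over 10–20 s post-thallium, baseline-normalized / Material: KCC2-expressing HEK cells / Detection: FluoZin2 fluorescence, 480/540 nm, 1 Hz / Times: 48 min dye loading / Medium: Sodium-free N-methylglucamine chloride buffer / Compound: 10 µM single dose, 0.1% DMSO / Control set: bumetanide and DMSO controls / Probe or stimulus: thallium sulfate stimulus buffer at pH 7.3 / Repeats: duplicates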
# [2] = PubChem AID 1714; details: HEK293-KCC2 + bumetanide/ouabain, thallium flux FluoZin2; at 10 µM; stronger effect = higher value;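 note: raw slope of fluorescence over initial fluorescence between 10 and 20 s after thallium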
# Procedure, shortened: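 Test system: HEK cells expressing the K-Cl cotransporter KCC2 | Compound: One dose, 10 µM, 0.1% DMSO | Replication: Duplicates | Evaluation: Normalized thallium flux slope | Detection: FluoZin2-AM (0.5 µM) fluorescence, 480 nm ex/540 nm em, 1 Hz kinetic imaging | Incubation: Overnight culture 37 °C, dye loading 48 min | Reagent: Thallium stimulus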
# [3] = molecular target: Solute carrier family 12 member 5 (Homo sapiens) (UniProt Q9H2X9); assay: retest of KCC2 transport modulation, ouabain-free – cell-based, HEK293 KCC2, thallium flux, FluoZin2, secondary assay 2, confirmation (AID 1715;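 active = thallium flux slope more than 3 SD above or below the plate's solvent-only control mean, mostly below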;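 note: raw slope with 0.1% DMSO as baseline and bumetanide as block control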); details: HEK293-KCC2, thallium flux FluoZin2 fluorescence; at 10 µM; actives lie on both sides; F/F0 rise rate, 10–20 s post-thallium
# [4] = compound effects on native HEK Tl+ uptake – HEK cells, counterscreen 1, counter-screen for KCC2 modulator project, confirmation (AID 1716); details: HEK293 parental cells, thallium flux FluoZin2, ouabain; at 10 µM; baseline-ratio fluorescence slope, 10–20 s after thallium
# [5] = molecular target: Solute carrier family 12 member 5 (Homo sapiens) (UniProt Q9H2X9); assay: modulation of KCC2 thallium flux in HEK cells – cell-based, ouabain, retest, confirmation (AID 1717;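 active = thallium flux slope beyond 3 SD from same-plate DMSO control mean in most replicates, usually higher, sometimes lower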;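 note: slope of initial-normalized fluorescence between seconds 10 and 20 after thallium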); details: HEK293-KCC2, thallium flux FluoZin2 fluorescence, at 10 µM, bidirectional: low = inhibitor, high = activator
# [6] = native HEK Tl+ uptake effects, second counter-screen – HEK cells, counterscreen 2, counter-screen for KCC2 modulator project, confirmation (AID 1718;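 active = thallium flux slope above the same plate's solvent-control mean plus 3 SD in both duplicate wells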;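 note: run without ouabain in cells lacking the KCC2 cotransporter; slope of fluorescence scaled to its starting value between 10 and 20 s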); details: HEK293 parental, thallium flux FluoZin-2 fluorescence slope; at 10 µM
# Procedure, shortened: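 Material: parental HEK cells. Medium: HBSS, 20 mM HEPES. Reagent: thallium sulfate stimulus, 12 mM in buffer, pH 7.3. Incubation: overnight cell culture at 37 °C, 48 min dye loading, compound before thallium. Signal: FluoZin-2 fluorescence kinetics. Read-out basis: thallium influx rate. Repeats: Per-replicate slope values.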
# Chain of Solute carrier family 12 member 5 (Homo sapiens) (Q9H2X9 whole entry, looked up): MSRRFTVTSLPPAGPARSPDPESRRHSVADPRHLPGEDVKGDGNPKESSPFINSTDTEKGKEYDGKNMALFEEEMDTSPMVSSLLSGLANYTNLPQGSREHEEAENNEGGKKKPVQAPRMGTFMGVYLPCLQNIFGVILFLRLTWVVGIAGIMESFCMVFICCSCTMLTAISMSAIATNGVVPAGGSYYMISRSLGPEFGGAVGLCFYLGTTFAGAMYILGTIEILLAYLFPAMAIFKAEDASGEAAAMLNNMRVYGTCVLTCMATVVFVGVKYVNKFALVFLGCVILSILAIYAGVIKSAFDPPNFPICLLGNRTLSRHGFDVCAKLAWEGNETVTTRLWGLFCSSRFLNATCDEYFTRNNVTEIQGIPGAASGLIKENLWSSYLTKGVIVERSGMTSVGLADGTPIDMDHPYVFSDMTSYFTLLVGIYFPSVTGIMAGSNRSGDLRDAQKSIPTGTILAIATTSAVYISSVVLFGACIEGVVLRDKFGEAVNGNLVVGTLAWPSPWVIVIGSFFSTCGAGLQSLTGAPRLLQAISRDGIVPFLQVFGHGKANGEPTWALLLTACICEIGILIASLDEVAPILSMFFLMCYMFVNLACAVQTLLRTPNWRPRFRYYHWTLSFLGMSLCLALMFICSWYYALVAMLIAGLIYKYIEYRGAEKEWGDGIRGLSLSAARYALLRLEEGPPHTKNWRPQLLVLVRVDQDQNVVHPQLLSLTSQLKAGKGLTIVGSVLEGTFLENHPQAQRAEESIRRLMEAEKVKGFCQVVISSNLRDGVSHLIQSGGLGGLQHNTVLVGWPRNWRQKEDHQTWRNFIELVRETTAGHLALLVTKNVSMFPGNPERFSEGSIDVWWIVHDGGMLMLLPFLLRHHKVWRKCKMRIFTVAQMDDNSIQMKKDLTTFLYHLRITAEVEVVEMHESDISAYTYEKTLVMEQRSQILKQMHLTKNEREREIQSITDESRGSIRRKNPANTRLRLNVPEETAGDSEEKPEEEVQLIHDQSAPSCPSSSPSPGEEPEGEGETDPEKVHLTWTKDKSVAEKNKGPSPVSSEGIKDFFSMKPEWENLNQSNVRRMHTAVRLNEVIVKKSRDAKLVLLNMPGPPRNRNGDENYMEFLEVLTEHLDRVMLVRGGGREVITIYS
SMILES,normalised thallium flux (F/F0 slope) [1],normalized thallium flux [2],normalized thallium flux [3],thallium flux rate (normalised fluorescence) [4],"raw Tl+ flux slope (below DMSO = inhibition, above = activation) [5]",thallium flux slope [6]
c1ccc2c(C[n+]3csc4ccccc43)cccc2c1,0.0079,0.0261 (active),0.0399 (active),0.0169 (active),0.0315 (active),0.0219 (active)
Cc1ccc(Nc2nnc(SCC(=O)c3cc4ccccc4o3)s2)cc1C,0.00887,0.00668,0.0195 (active),0.00694,0.00819 (active),0.00899
CCOC(=O)c1c(C)[nH]c(C)c1C(=O)CSc1nc(N)cc(N)n1,0.00797,0.00434,0.0294,0.00758,0.0193,0.0105
O=[N+]([O-])c1c(NCCO)cc(Sc2nc3ccccc3s2)c2nonc12,0.0147 (active),0.0297 (active),0.0332,0.0134 (active),0.0556 (active),0.0128 (active)
CCC(C)Cn1c(O)cc2nn(-c3nc4ccccc4s3)c(=O)c-2c1C (stereo not drawn),0.00617,0.0393 (active),0.0456 (active),0.0308 (active),0.0409 (active),0.0328 (active)
C=CCn1c(=S)[nH]c2scc(-c3ccco3)c2c1=O,0.0122 (active),0.0771 (active),0.0916 (active),0.0914 (active),0.0814 (active),0.0843 (active)
S=C(NN=C1CCN(Cc2ccccc2)CC1)NC1CCCCC1,0.0184,0.00465,0.0249 (active),0.00811,0.0155 (active),0.0111
COc1cccc(-c2nc(S(=O)(=O)c3ccccc3)c(N3CCOCC3)o2)c1,0.00627,0.0046,0.0314,0.00767,0.0193,0.0105
Cc1nn(-c2ccccc2)c2sc(C(=O)N(Cc3ccco3)C(C)C(=O)NC(C)(C)C)cc12 (stereo not drawn),0.00786,0.00436,0.0324,0.00693,0.0198,0.0103
O=C(CN(c1cccc(Cl)c1)S(=O)(=O)c1ccccc1)NN=C1CCCC1,0.0069,0.00505,0.0271,0.00791,0.0178,0.00991
Cc1ccc(C)c(NC(=S)NNC(=O)c2csc(C)c2)c1,0.0109,0.013 (active),0.034,0.0173 (active),0.0256 (active),0.012
O=C(CCC(=O)OCc1cccc(C(=O)Oc2ccccc2)c1)Nc1cccc2ccccc12,0.00618,0.00434,0.0284,0.00695,0.0171,0.00997
Cc1cccc(NS(=O)(=O)c2ccc(C)c(C(N)=O)c2)c1,0.00589,0.00471,0.0297,0.00787,0.0187,0.0102
CCc1c(SCCC(=O)O)nc2ccccc2c1C,0.00619,0.00439,0.0283,0.00913 (active),0.0166,0.0104
CC/S(CC1CC1(Cl)Cl)=N\S(=O)(=O)c1ccc(C)cc1 (stereo not drawn),0.0104,0.00604,0.0348,0.00744,0.0213,0.0107
CCC(=O)NC(=Nc1nc2ccccc2s1)NC(=O)CC,0.00696,0.0683 (active),0.0951 (active),0.0894 (active),0.0811 (active),0.0859 (active)
COc1ccc(C(=O)NN(C)c2nc(-c3ccccc3)cc(C)c2S(C)(=O)=O)cc1,0.0121 (active),0.0071,0.0316,0.00831,0.0204,0.0107
S=c1[nH]nc(Nc2ccccc2)s1,0.00869,0.00545,0.026 (active),0.00742,0.0108 (active),0.00974
COC(=O)c1cccnc1NC(=S)NC(C)C,0.0244 (active),0.0413 (active),0.0368,0.035 (active),0.0394 (active),0.0178 (active)
COc1ccccc1/C=C/C=N/n1c(-c2ccc(Cl)cc2Cl)n[nH]c1=S,0.0112,0.0155 (active),0.0312,0.0105 (active),0.0229,0.011

SMILES,normalised thallium flux (F/F0 slope) [1],normalized thallium flux [2],normalized thallium flux [3],thallium flux rate (normalised fluorescence) [4],"raw Tl+ flux slope (below DMSO = inhibition, above = activation) [5]",thallium flux slope [6]
Oc1c(C=Nc2cccc3nsnc23)ccc2ccccc12,0.00934,0.00749,0.0296,0.00781,0.0438,0.0106
COc1ccc(CN2CCCCC2C)cc1OC (stereo not drawn),0.00901,0.00633,0.0321,0.00759,0.0191,0.011
O=C(NC(=S)N1CCc2ccccc21)c1ccco1,0.00899 (active),0.0451 (active),0.0395 (active),0.0311 (active),0.0407 (active),0.0243 (active)
Cc1oc(C(N)=O)cc1COc1ccc(C(N)=O)cc1,0.01,0.00743,0.0348,0.00438,0.0196,0.0116
COc1ccc(C(=O)NC(=S)NNC(=O)c2c(-c3ccccc3)noc2C)cc1,0.00558,0.0445 (active),0.0501 (active),0.0354 (active),0.0401 (active),0.0396 (active)
COc1ccc(-c2nc(CS(=O)CC(=O)N3CCc4ccccc4C3)c(C)o2)cc1 (stereo not drawn),0.00722,0.00429,0.0225 (active),0.00707,0.0124 (active),0.00907
COc1cc(NC(=O)c2ccccc2NS(=O)(=O)c2ccc(Cl)s2)cc(OC)c1,0.00642,0.00732,0.0336,0.00377,0.0161 (active),0.0111
CCOc1ccc(C(=O)NCCCN2CCCC2=O)cc1,0.00821,0.00728,0.0335,0.00778,0.0225,0.0108
CN(C)c1nc(=Nc2cccc(Cl)c2)ss1,0.0466 (active),0.104 (active),0.0563 (active),0.0721 (active),0.0696 (active),0.0487 (active)
CNC(=O)/C(=C\C=C\c1ccccc1)NC(=O)c1ccc([N+](=O)[O-])cc1,0.00733,0.00498,0.0219 (active),0.00796,0.0141 (active),0.0103
COc1cccc(-c2nnc(NC(=O)c3ccc(S(=O)(=O)N(CC(C)C)CC(C)C)cc3)o2)c1,0.0109,0.0246 (active),0.0331,0.0752 (active),0.0359 (active),0.0148 (active)
Brc1ccc(C2=CC(c3ccco3)n3ncnc3N2)cc1 (stereo not drawn),0.00373 (active),0.00178 (active),0.0209 (active),0.00407 (active),0.00899 (active),0.00724 (active)
Cc1onc(-c2ccccc2)c1C(=O)NNC(=S)NC(=O)c1ccc(F)cc1,0.00605,0.0254 (active),0.0354,0.018 (active),0.0299 (active),0.0217 (active)
COc1ccc2[nH]c(=S)cc(C)c2c1,0.00897,0.0111 (active),0.0317,0.0146 (active),0.0267,0.0122 (active)
O=C(O)CCN(Cc1ccccc1)S(=O)(=O)c1c(Cl)cccc1Cl,0.00789,0.00499,0.027 (active),0.00714,0.012 (active),0.0112
CC(=O)NC(=S)NNC(=O)c1ccc(Br)cc1,0.00779,0.0133 (active),0.0358,0.0158 (active),–,0.0176 (active)
Cc1ccc(NCc2n[nH]c(=S)n2-c2ccccc2)cc1Cl,0.00768,0.0747 (active),0.0302,0.00846 (active),–,0.00946
O=C(Nc1nc2c(F)cc(F)cc2s1)C1COc2ccccc2O1 (stereo not drawn),0.017 (active),0.0963 (active),0.0398,0.0378 (active),0.0383 (active),0.0155 (active)
CSc1sc(C(=O)NNC(=O)c2ccc(Cl)cc2)c2c1C=CCC2,0.0166 (active),0.0484 (active),0.0343,0.0305 (active),0.0333 (active),0.0136 (active)
O=C(COC(=O)c1ccc(Oc2ccccc2)cc1)Nc1nnc(-c2ccccc2)o1,0.00704,0.0517 (active),0.0474 (active),0.0357 (active),0.0424 (active),0.0346 (active)
